Assay results: ChEMBL document CHEMBL1140219, “Activation of p16 gene silenced by DNA methylation in cancer cells by phosphoramidate derivatives of 2'-deoxyzebularine” (2008)
Calls of active or inactive are those of the source. The calls are words filed in the database; no cut-off is given here.

How the values were obtained:
CFPAC-1 [1] = test: Induction of p16 gene expression in human Cf-Pac-1 cells at 100 uM after 8 days by real time PCR; type: functional, cell-based
Summary of the method: (§1)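 Cf-Pac-1 cells in IMDM/10% FCS were seeded 3×10^5/dish and treated continuously for 8 days from 24 hr after seeding. Medium and drug were refreshed every 2–3 days, with 100 μM thymidine, lower thymidine, or 100 μM uridine added. Total RNA (5 μg) was reverse transcribed with MMLV RT and random primers. p16 mRNA was measured by real-time RT-PCR and normalized to GAPDH.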

CFPAC-1 [2] = test: Induction of hypomethylation at CPG-poor promoter region of MAGEA1 gene in human Cf-Pac-1 cells at 100 uM after 8 days by quantitative Ms-SNuPE in presence of 100 uM thymidine; type: functional, cell-based
Summary of the method: (§2)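 Cf-Pac-1 cells were treated with continuous redosing and received 100 μM thymidine. Genomic DNA (4 μg) was bisulfite-treated and then PCR-amplified: 94°C 3 min, then 40 cycles of 94°C/annealing/72°C, 45 s each. Annealing was 65°C for p16, 53°C for MAGEA1 and 58°C for D4Z4. Ms-SNuPE primer extension was 94°C 1 min, 50°C 30 s, 72°C 20 s.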

T-24 [3] = test: Induction of p16 gene expression in human T24 cells at 1 uM after 8 days by real time PCR; type: functional, cell-based
Summary of the method: (§3)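 T24 or HCT15 cells were treated continuously for 8 days at 1, 10 or 100 μM, with or without 100 μM thymidine. Drug and medium were renewed every 2–3 days. T24 cells were grown in McCoy's 5A with 10% FCS. Total RNA (5 μg) was reverse transcribed with random primers. p16 mRNA was measured by real-time RT-PCR and normalized to GAPDH.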

CFPAC-1 [4] = test: Induction of hypomethylation at repeat sequence D4Z4 in human Cf-Pac-1 cells at 100 uM after 8 days by quantitative Ms-SNuPE in presence of 100 uM thymidine; type: functional, cell-based; summary of the method: as §2
CFPAC-1 [5] = test: Induction of p16 gene expression in human Cf-Pac-1 cells at 10 uM after 8 days by real time PCR; type: functional, cell-based; summary of the method: as §1
CFPAC-1 [6] = test: Induction of p16 gene expression in human Cf-Pac-1 cells at 10 uM by real time PCR in presence of […]; type: functional, cell-based; summary of the method: as §1
CFPAC-1 [7] = test: Cytotoxicity against human Cf-Pac-1 cells assessed as increase in cell population doubling time at 1 uM after 8 days in presence of 100 uM thymidine; type: functional
Summary of the method: (§4)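 Cf-Pac-1 cells grown in IMDM with 10% heat-inactivated FCS at 37°C, 5% CO2. Seeded 3×10^5 cells/10cm dish and treated 24 hr later. Medium and drug were renewed every 2–3 days. Cells were counted by Coulter counter every 2–3 days, with two plates averaged. Population doublings = log(harvested/seeded)/log2. Result is % increase in doubling time over untreated cells.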

T-24 [8] = test: Induction of p16 gene expression in human T24 cells after 8 days by real time PCR in presence of […]; type: functional, cell-based; summary of the method: as §3
T-24 [9] = test: Induction of p16 gene expression in human T24 cells at 10 uM after 8 days by real time PCR; type: functional, cell-based; summary of the method: as §3
CFPAC-1 [10] = test: Induction of p16 gene expression in human Cf-Pac-1 cells after 8 days by real time PCR in presence of 1 to 2 mM thymidine; type: functional, cell-based
CFPAC-1 [11] = test: Induction of p16 gene expression in human Cf-Pac-1 cells at 1 uM after 8 days by real time PCR; type: functional, cell-based; summary of the method: as §1
CFPAC-1 [12] = test: Induction of p16 gene expression in human Cf-Pac-1 cells at 100 uM by real time PCR in presence of […]; type: functional, cell-based; summary of the method: as §1
T-24 [13] = test: Induction of p16 gene expression in human T24 cells at 100 uM after 8 days by real time PCR; type: functional, cell-based; summary of the method: as §3
CFPAC-1 [14] = test: Cytotoxicity against human Cf-Pac-1 cells assessed as increase in cell population doubling time at 10 uM after 8 days in presence of 100 uM thymidine; type: functional; summary of the method: as §4
CFPAC-1 [15] = test: Induction of hypomethylation at CPG-rich region of p16 in human Cf-Pac-1 cells at 100 uM after 8 days by quantitative Ms-SNuPE in presence of 100 uM thymidine; type: functional, cell-based; summary of the method: as §2
CFPAC-1 [16] = test: Induction of hypomethylation at CPG-poor promoter region of MAGEA1 gene in human Cf-Pac-1 cells at 10 uM after 8 days by quantitative Ms-SNuPE in presence of 100 uM thymidine; type: functional, cell-based; summary of the method: as §2
CFPAC-1 [17] = test: Induction of hypomethylation at CPG-rich region of p16 in human Cf-Pac-1 cells at 10 uM after 8 days by quantitative Ms-SNuPE in presence of 100 uM thymidine; type: functional, cell-based; summary of the method: as §2
CFPAC-1 [18] = test: Induction of hypomethylation at repeat sequence D4Z4 in human Cf-Pac-1 cells at 10 uM after 8 days by quantitative Ms-SNuPE in presence of 100 uM thymidine; type: functional, cell-based; summary of the method: as §2
CFPAC-1 [19] = test: Cytotoxicity against human Cf-Pac-1 cells assessed as increase in cell population doubling time at 100 uM after 8 days in presence of 100 uM thymidine; type: functional; summary of the method: as §4
HCT-15 = test: Induction of p16 gene expression in human HCT15 cells at 100 uM after 8 days by real time PCR in presence of […] thymidine; type: functional, cell-based; summary of the method: as §3

Row | Structure (SMILES) | Activity (CFPAC-1 [1]) | Activity (CFPAC-1 [2]) | Activity (T-24 [3]) | Activity (CFPAC-1 [4]) | Activity (CFPAC-1 [5]) | Activity (CFPAC-1 [6]) | Activity (CFPAC-1 [7]) [%] | Activity (T-24 [8]) | Activity (T-24 [9]) | Activity (CFPAC-1 [10]) | Activity (CFPAC-1 [11]) | Activity (CFPAC-1 [12]) | Activity (T-24 [13]) | Activity (CFPAC-1 [14]) [%] | Activity (CFPAC-1 [15]) | Activity (CFPAC-1 [16]) | Activity (CFPAC-1 [17]) | Activity (CFPAC-1 [18]) | Activity (CFPAC-1 [19]) | Activity (HCT-15)
1 | CCOC(=O)C(C)(C)NP(=O)(OC[C@H]1O[C@@H](n2cccnc2=O)C[C@@H]1O)Oc1cccc2ccccc12 (stereo partly specified) | inactive | Active | inactive | Active | inactive | Active | 58 | inactive | inactive | inactive | inactive | Active | inactive | 81 | Active | – | – | – | – | –
2 | C[C@H](NP(=O)(OC[C@H]1O[C@@H](n2cccnc2=O)C[C@@H]1O)Oc1ccccc1)C(=O)OCc1ccccc1 (stereo partly specified) | inactive | – | inactive | – | inactive | – | – | – | inactive | inactive | inactive | – | inactive | – | – | – | – | – | – | –
3 | CC(C)(NP(=O)(OC[C@H]1O[C@@H](n2cccnc2=O)C[C@@H]1O)Oc1ccccc1)C(=O)OCc1ccccc1 (stereo partly specified) | inactive | – | inactive | – | inactive | – | – | inactive | inactive | inactive | inactive | – | inactive | – | – | – | – | – | – | –
4 | CCOC(=O)C(C)(C)NP(=O)(OC[C@H]1O[C@@H](n2cccnc2=O)C[C@@H]1OP(=O)(NC(C)(C)C(=O)OCC)Oc1cccc2ccccc12)Oc1cccc2ccccc12 (stereo partly specified) | inactive | – | inactive | – | inactive | Active | – | inactive | inactive | inactive | inactive | – | inactive | – | – | Active | Active | Active | Active | –
5 | CC(C)(NP(=O)(OC[C@H]1O[C@@H](n2cccnc2=O)C[C@@H]1OP(=O)(NC(C)(C)C(=O)OCc1ccccc1)Oc1ccccc1)Oc1ccccc1)C(=O)OCc1ccccc1 (stereo partly specified) | inactive | – | inactive | – | inactive | – | – | inactive | inactive | inactive | inactive | – | inactive | – | – | – | – | – | – | –
6 | O=c1ncccn1[C@@H]1O[C@H](CO)[C@@H](O)[C@H]1O [ZEBULARINE] | – | – | – | – | – | – | – | – | – | – | – | – | – | – | – | – | – | – | 103% | Active
7 | CCOC(=O)[C@H](C)NP(=O)(OC[C@H]1O[C@@H](n2cccnc2=O)C[C@@H]1OP(=O)(N[C@@H](C)C(=O)OCC)Oc1ccc(Cl)cc1)Oc1ccc(Cl)cc1 (stereo partly specified) | inactive | – | inactive | – | inactive | – | – | inactive | inactive | inactive | inactive | – | inactive | – | – | – | – | – | – | –
8 | Cc1cn([C@H]2C[C@H](O)[C@@H](CO)O2)c(=O)[nH]c1=O [DOXRIBTIMINE] | – | – | – | – | – | – | – | – | – | – | – | – | – | – | – | – | – | – | 0% | –
9 | CCOC(=O)[C@H](C)NP(=O)(OC[C@H]1O[C@@H](n2cccnc2=O)C[C@@H]1O)Oc1ccc(Cl)cc1 (stereo partly specified) | inactive | – | inactive | – | inactive | – | – | inactive | inactive | inactive | inactive | – | inactive | – | – | – | – | – | – | –
10 | COC(=O)[C@H](C)NP(=O)(OC[C@H]1O[C@@H](n2cccnc2=O)[C@@H](F)[C@@H]1O)Oc1ccccc1 (stereo partly specified) | inactive | – | inactive | – | inactive | – | – | – | inactive | inactive | inactive | – | inactive | – | – | – | – | – | – | –
11 | C[C@H](NP(=O)(OC[C@H]1O[C@@H](n2cccnc2=O)[C@@H](F)[C@@H]1O)Oc1ccccc1)C(=O)OCc1ccccc1 (stereo partly specified) | inactive | – | inactive | – | inactive | – | – | – | inactive | inactive | inactive | – | inactive | – | – | – | – | – | – | –
12 | COC(=O)[C@H](C)NP(=O)(OC[C@H]1O[C@@H](n2cccnc2=O)C[C@@H]1O)Oc1ccccc1 (stereo partly specified) | inactive | – | inactive | – | inactive | – | – | – | inactive | inactive | inactive | – | inactive | – | – | – | – | – | – | –
13 | CC(C)(NP(=O)(OC[C@H]1O[C@@H](n2cccnc2=O)C[C@@H]1O)Oc1cccc2ccccc12)C(=O)OCc1ccccc1 (stereo partly specified) | inactive | Active | inactive | Active | inactive | Active | – | inactive | inactive | inactive | inactive | Active | inactive | 36 | Active | – | – | – | 23% | –
